Compound activity as filed in PubChem BioAssay.
Rows were chosen to be rich in hits. Some 4.1% of all compounds tested hit in one or more screens of this group.
FLuc act counter = affects firefly luciferase, flagging false hits in luciferase stimulation screens. activation factor at 10 µM. ATPlite luciferase biochemical, luminescence, 10 min; 0 = ATP-free wells, 1 = DMSO control. 200,000 tested, under 10 active. AID 1027. P08659;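 active = luciferase activation factor, scaled between plate controls, of at least 2 with compound at 10 µM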
Target sequence (P08659 whole entry, looked up): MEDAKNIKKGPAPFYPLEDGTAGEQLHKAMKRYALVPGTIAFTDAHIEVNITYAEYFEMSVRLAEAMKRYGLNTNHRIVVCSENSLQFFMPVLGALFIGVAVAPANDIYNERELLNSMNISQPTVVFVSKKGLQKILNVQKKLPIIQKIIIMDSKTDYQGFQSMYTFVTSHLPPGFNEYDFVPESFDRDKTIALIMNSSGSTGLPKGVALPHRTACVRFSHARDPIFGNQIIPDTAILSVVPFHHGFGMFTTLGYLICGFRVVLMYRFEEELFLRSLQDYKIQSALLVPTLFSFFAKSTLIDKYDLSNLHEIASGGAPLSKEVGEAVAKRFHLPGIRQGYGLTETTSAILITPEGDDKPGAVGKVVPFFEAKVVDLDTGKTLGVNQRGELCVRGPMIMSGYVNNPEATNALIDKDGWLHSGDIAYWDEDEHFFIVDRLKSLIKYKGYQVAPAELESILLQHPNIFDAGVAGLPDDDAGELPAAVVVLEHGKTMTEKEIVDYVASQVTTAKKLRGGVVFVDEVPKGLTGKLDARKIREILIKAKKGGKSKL
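test system = cell-free luciferase reagent | medium = PBS as buffer for the ATP substrate | dosing = test compounds dosed from 2 mM stocks in 100% DMSO | incubation = 10 min at ambient temperature | detection = luminescence measurement of luciferase light output | benchmarks = low control with PBS replacing ATP, high control enzyme plus ATP without compound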
NF-kB neuron act = raises NF-kB expression in human neuronal cells | NF-kB reporter expression; stronger effect = higher value | 190,000 tested, 1.6% active | fold change at 12.5 µM; in the data active = fold change above about 3.3
APP 5'UTR act = APP 5'UTR luciferase reporter activation; activation, % at 2 µM; 190,000 tested, 1% active; SH-SY5Y APP 5'UTR luciferase reporter, luminescence; zero percent = DMSO vehicle wells; AID 1276;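 active = activation above a set limit, based on mean plus 3 SD of controls, cut at about 140% in these data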
FLuc inh counter = counter-screen for luciferase assay inhibitors: firefly luciferase inhibition. ATPLite firefly luciferase biochemical luminescence, 10 min. P08659. inhibition, % at 10 µM. 200,000 tested, 1.5% active;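 active = inhibition above about 50% when tested at 10 µM, limit read from the data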
STAT1 act = increases IFN-gamma driven STAT1 reporter signal | NIH 3T3 STAT1-luciferase reporter, luminescence; 100% = IFN-gamma alone, no compound | activation (% of control), % at 5.5 µM | 200,000 tested, 2.6% active;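 active = activation above the screen-wide mean activation plus 3 SD, cut at about 130% in these data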
Each line names hits and unclear results; the compound was inactive in the other large screens.

CC(C)(CO)Nc1nc(Nc2ccccc2)nc(Nc2ccccc2)n1	none
C/C(=N\Nc1ncc(Cl)cc1Cl)c1ccc2c(c1)OCO2	none
Cc1cc(Cl)cc2c1NC(=O)[C@]21[C@@H]2C(=O)N(Cc3ccccc3)C(=O)[C@@H]2[C@@H]2CCCN21	none
Cc1ccccc1Oc1ccc(Oc2ccccc2C)nn1	STAT1 act 131
CCc1nnc(NC(=O)c2ccc3c(c2)C(=O)N(C(C)(C)C)C3=O)s1	FLuc inh counter 68.7
CN(C)C(=O)COC(=O)c1ccccc1Nc1ccc(SC(F)F)cc1	STAT1 act 131
CN(C)C(=O)CCc1nc(-c2ccc(C(C)(C)C)cc2)no1	FLuc inh counter 52.1
CCOC(=O)c1cnc(SCC(=O)c2ccc(Cl)cc2)nc1N	none
COc1cc(/C=C(\C#N)c2ccccn2)ccc1OCc1ccccc1	none
Cc1ccc(C(=O)NCCc2csc(-c3cccnc3)n2)cc1	FLuc inh counter 68
Oc1ccccc1CNCc1ccccc1	none
O=C(OCC1CC(c2ccccn2)=NO1)c1ccc(Br)cc1 (stereo unspecified)	none
CCOC(=O)c1cc2ccc3ccccc3c2s1	STAT1 act 151.4
CCN(CC)S(=O)(=O)c1ccc(/C=C/C(=O)Nc2ccc(Br)cc2F)cc1	none
CCCCNc1ncnc2c1cnn2-c1ccccc1	NF-kB neuron act 5.65, STAT1 act 134.2
O=C(N/N=C1/CC2C=CCC12)c1ccco1 (stereo unspecified)	STAT1 act 134
O=C(/C=C/c1c[nH]c2ccccc12)c1ccccc1	NF-kB neuron act 9.9, STAT1 act 136
O=C(Nc1ccc(Cl)cc1Cl)NC1CCCC1	none
O=C(CCc1nnc(-c2ccsc2)o1)N1CCc2c(Cl)cccc2C1	STAT1 act 129
Cc1sc(NC(=O)Nc2ccccc2)c(C(N)=O)c1C	STAT1 act 139
CCOC(=O)c1ccccc1N/C=C/C(=O)c1cccs1	none
Cc1ccc(-n2ncc3c(NCc4ccccn4)ncnc32)c(C)c1	none
CCN(CC)CCn1c2ccccc2c2cnc(N)c(C#N)c21	STAT1 act 176
O=C(Nc1ccc2oc(=O)ccc2c1)c1cc2ccccc2o1	STAT1 act 148
COc1cc(/C=N/NC(=S)Nc2cccc(C(=O)O)c2)ccc1O	none
CCN=C1S/C(=C\c2ccc(OC)c(OCC)c2)C(=O)N1CC	none
O=C(/C=C/c1ccccc1)NCCc1ccc2c(c1)OCCO2	none
CN(C)/C=C/C(=O)c1cnc(-c2ccccn2)s1	STAT1 act 129
COc1ccc2oc3ccc(OC)cc3c(=O)c2c1	STAT1 act 144
CN(Cc1ccsc1)C(=O)CCc1nnc(CCCc2ccccc2)o1	STAT1 act 133
COc1cc(-n2nnnc2SC)c(OC)cc1Cl	NF-kB neuron act 3.6
CC(=Nc1ccc(C)cc1C)c1sc2ccccc2c1O	NF-kB neuron act 4.8, APP 5'UTR act 154, FLuc inh counter 85, STAT1 act 143
COc1ccc(Cl)cc1-c1nc(-c2ccc(NC(=O)c3cccs3)cc2)no1	STAT1 act 129
COc1ccc(OCC(=O)Nc2cccc(C(C)=O)c2)cc1	none
CSc1cccc(NC(=O)c2c(Cl)cnn2C)c1	none
COc1ccc(Nc2ccc3c(c2)=NC2(CCCCC2)[N+]=3[O-])cc1	none
O=C(NCC(c1cccnc1)N1CCN(c2ccccc2)CC1)C1CCCCC1 (stereo unspecified)	none
CCCc1cc(=O)n2c([nH]c3ccccc32)c1C#N	FLuc inh counter 66
Cc1ccc(CSc2nnc(-c3ccncc3)n2C)cc1	none
COc1ccc(/C(N)=N/OC(=O)CSc2ccccc2)cc1OC	STAT1 act 145.4
CN(C)/C=N/c1ncc(C(=O)c2ccc(Cl)cc2Cl)s1	none
CC1CCN(C(=O)COC(=O)c2n[nH]c3ccccc23)CC1	FLuc inh counter 55
Cc1ccc(CC(=O)O/N=C(\N)c2cccc([N+](=O)[O-])c2)cc1	none
C/C(=N\Nc1ncc(Cl)cc1Cl)c1ccc(OC(F)F)cc1	NF-kB neuron act 4.46
O=c1c(-c2cnn(-c3ccccc3)c2)coc2cc(O)ccc12	NF-kB neuron act 3.7, APP 5'UTR act 140, STAT1 act 132
O=C1c2ccccc2C(=O)c2cc(NC(=O)C3CC3)ccc21	NF-kB neuron act 4.5, APP 5'UTR act 139, STAT1 act 130
Cc1ccc(OC(=O)C2c3ccccc3Oc3ccccc32)cc1C	NF-kB neuron act 4.6
O=C(CSc1ccccc1)N1CCc2ccccc21	STAT1 act 132
Nc1nc2ccccc2n1C(=O)CCc1ccccc1	STAT1 act 136
Cc1sc(NC(=O)C2CCCCC2C(=O)O)c(C(N)=O)c1-c1ccccc1 (stereo unspecified)	FLuc inh counter 55
Cc1cccc(-n2ncc3c(NCCCO)ncnc32)c1	APP 5'UTR act 135.4, FLuc inh counter 52.7, STAT1 act 140.6
Cc1c(=O)n(OCc2cccc(F)c2)c2ccccc2[n+]1[O-]	none
CCOc1ccc2nc(NC(=O)c3cnc(C)cn3)sc2c1	none
O=C(O)c1ccc(NC(=O)c2cn(-c3ccccc3)nc2-c2ccc(Br)cc2)cc1	none
Cc1ccccc1C(=O)NC(=S)Nc1ccccc1C(F)(F)F	FLuc inh counter 71
NC(=O)c1c(NC(=O)c2cnccn2)sc2c1CCCC2	STAT1 act 135
O=C(Nc1nc2ccccc2s1)c1ccc(F)cc1	NF-kB neuron act 9, APP 5'UTR act 173, FLuc inh counter 64
Cc1ccc(C(=O)NCCCc2ccccc2)c(C)c1	APP 5'UTR act 160, STAT1 act 136
Cc1nn(C(=O)CNC(=O)c2ccccc2)c(C)c1C	none
CCOC(=O)c1sc(NC(=O)c2ccccc2F)c(C(N)=O)c1C	none
CC(=O)c1sc(NC(=O)c2ccccc2F)nc1C	NF-kB neuron act 3.5
Cc1ccc(NC(=O)c2cnccn2)cc1	STAT1 act 133.8
CN(C)c1ccc(N=Nc2ccccc2C(=O)OCC(=O)N2CCCC2)cc1	FLuc inh counter 70
COc1ccc(N(C)C(=O)Nc2ccc3nsnc3c2)cc1	none
COc1ccc2nc(-c3cccc(N)c3)[nH]c2c1	FLuc inh counter 87
Cc1nnc(NC(=O)CSc2nccn2-c2ccc(F)cc2)s1	none
CCOc1ccc(C(=O)C[n+]2ccccc2C)cc1	none
O=C(NCc1cccnc1)c1ccc([N+](=O)[O-])o1	NF-kB neuron act 5.33
COc1ccc(/C(N)=N/OC(=O)c2cccc([N+](=O)[O-])c2)cc1	none
Cc1ccc(-c2csc(Cc3nc(-c4cc5ccccc5oc4=O)cs3)n2)cc1	none
O=C(NNC(=S)Nc1ccccc1)c1ccc2ncccc2c1	none
